Only some compounds are listed: those with a hit (about 1.9% of all), similar ones and a draw of the others.
Hsp70 activator: transcriptional activators of Hsp70. HeLa Hsp70 promoter luciferase reporter, luminescence; scaled: vehicle 0, proteasome-inhibitor control 100%. hit rate 0.04% among 200,000. activation, % at 10 µM;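 active = activation above the mean across all tested compounds plus 3 SD, cutoff set per campaign, cut at about 5.5% in these data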;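 also: 100% = MG132 at 30 µM as the positive control and 0% = DMSO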
HIF act: HIF pathway transcriptional activation; U2OS HRE-luciferase reporter, luminescence; normalized: DMSO 0%, desferrioxamine 100%; activation, % at 7.5 µM (by protocol); hit rate 0.32% among 300,000; AID 1910;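 active = mean activation of at least 10% of the iron chelator positive control signal, with at least half of replicates also reaching 10%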
ABHD5-PLIN5 inh: ABHD5-PLIN5 protein interaction inhibition. Q00G26+Q8WTS1. Split G. princeps luciferase complementation, luminescence, 4 h. inhibition, % at 4 µM. hit rate 0.78% among 360,000;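 active = inhibition above the mean inhibition across every tested compound plus 3 SD, cut at about 22% in these data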;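 also: 0% = DMSO only wells and the 100% control is not disclosed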
Target sequence (Q00G26 whole entry, looked up): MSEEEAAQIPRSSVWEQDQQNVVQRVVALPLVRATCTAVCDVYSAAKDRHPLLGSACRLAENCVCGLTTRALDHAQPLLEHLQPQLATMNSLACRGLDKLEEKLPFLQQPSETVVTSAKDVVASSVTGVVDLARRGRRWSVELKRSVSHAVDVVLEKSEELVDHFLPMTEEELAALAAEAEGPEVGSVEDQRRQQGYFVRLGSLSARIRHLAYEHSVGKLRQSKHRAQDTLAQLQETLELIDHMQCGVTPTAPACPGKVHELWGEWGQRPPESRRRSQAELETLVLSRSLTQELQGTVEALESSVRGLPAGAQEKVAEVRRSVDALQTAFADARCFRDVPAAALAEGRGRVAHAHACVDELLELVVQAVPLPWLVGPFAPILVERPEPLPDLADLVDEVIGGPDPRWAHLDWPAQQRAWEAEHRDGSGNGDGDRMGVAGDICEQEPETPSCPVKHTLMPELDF
Target sequence (Q8WTS1 whole entry, looked up): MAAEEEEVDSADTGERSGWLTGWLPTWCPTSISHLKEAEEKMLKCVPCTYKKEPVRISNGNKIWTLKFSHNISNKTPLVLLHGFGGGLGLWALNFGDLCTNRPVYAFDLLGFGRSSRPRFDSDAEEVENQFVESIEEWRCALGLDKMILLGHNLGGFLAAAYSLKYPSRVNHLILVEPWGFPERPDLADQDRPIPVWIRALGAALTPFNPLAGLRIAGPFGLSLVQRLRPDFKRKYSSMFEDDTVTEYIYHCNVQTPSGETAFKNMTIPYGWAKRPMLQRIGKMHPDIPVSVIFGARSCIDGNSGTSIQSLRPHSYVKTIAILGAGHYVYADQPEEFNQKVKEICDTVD
Rad51 HR inh: Rad51 (human) homologous recombination inhibition | hRad51 DNA strand exchange, fluorescence dequenching | hit rate 0.085% among 200,000 | inhibition, % at 10 µM | Q06609;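 active = inhibition above 40% at the single screening dose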;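 also: 0% = DMSO control wells and 100% = blanks with heterologous ssDNA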
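material = hRad51 filaments on single-stranded DNA | reagent = Donor/quencher-labelled 47-bp dsDNA substrate | compound = 10 µM final, single point | schedule = strand-exchange reaction 15 min at room temperature | measured by = fluorescein emission 520 nm, excitation 485 nm | read-out basis = % inhibition versus plate control and blank means | benchmarks = plate controls and plate blanks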
H9c2 TAG inh: reduces triacylglycerol accumulation in H9c2 cells; Nile Red lipid (TAG) fluorescence; cells loaded with 200 µM oleic acid; inhibition, % at 12.5 µM; hit rate 0.66% among 230,000;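 active = pattern-corrected inhibition of lipid staining of at least 50% with the nuclear-stain viability signal not falling by more than 50%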;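 also: 0% = DMSO wells and 100% = triacsin C control wells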
FXN GAA850 act: activators of GAA850 frataxin (FXN) promoter | activation, % at 6 µM | hit rate 0.56% among 360,000 | AID 540364 | HEK293 lucGAA850 FXN promoter luciferase reporter, 24 h; percent of 10 µM SAHA response;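 active = activation above the average of all compounds screened plus 3 SD, cutoff fixed separately per campaign, cut at about 7.5% in these data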;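 also: 0% = DMSO wells and 100% = 10 µM SAHA wells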
Hsp70 act dose: activates Hsp70 transcription in dose response | shares compounds with Hsp70 activator | HeLa hsp70.1pr-luc reporter, luciferase luminescence | calls only at 99 µM | hit rate 10% among 70;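 active = over 50% activation at some tested dose; inactive = under 50% activation at every tested dose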
Starred values were filed as active, the others as inactive; i = inactive; nt = not tested or not shown; + = active, no number.

SMILES | Hsp70 activator | HIF act | ABHD5-PLIN5 inh | Rad51 HR inh | H9c2 TAG inh | FXN GAA850 act | Hsp70 act dose
COc1ccccc1C1Nc2cccc3cccc(c23)N1 | 24* | 0 | 2 | 6 | nt | 3 | i
CC(CC1CC(C)(C)OC1=O)C(=O)Nc1ccc([N+](=O)[O-])cc1 (stereo unspecified) | 5.6* | 0 | 0 | -1 | nt | 0 | i
c1ccc(-n2ncc3c(NCc4ccco4)ncnc32)cc1 | 0 | 9.5* | 0 | -4 | 12 | 2 | nt
CCN(CC)c1ccc(N=Cc2ccccc2[N+](=O)[O-])cc1 | 0 | -1 | -9 | nt | nt | 0 | nt
COc1ccc(C2Nc3ccccc3C(=O)N2Cc2ccco2)cc1COc1ccccc1F (stereo unspecified) | 0 | 0 | 23* | -3 | 9 | 2 | nt
CC1=NOC(=O)/C1=C\c1ccc(-c2ccc(Cl)cc2Cl)o1 | 5.8* | -2 | 2 | nt | 4 | 2 | i
O=C(OCn1ncc(Cl)c(Cl)c1=O)c1ccc(F)cc1 | 13* | -2 | nt | -3 | nt | nt | i
COc1ccc(N=C2S/C(=C\c3cc(C)n(C)c3C)C(=O)N2CC(C)C)cc1 | 0 | -1 | 0 | nt | 22 | 6 | nt
O=C(CN1CCCN(S(=O)(=O)c2ccc(Br)s2)CC1)Nc1ccc(Cl)cc1 | 0 | 0 | 50* | -1 | nt | -1 | nt
CCOC(=O)c1cc(-c2csc(N/N=C/c3ccccc3Cl)n2)on1 | nt | nt | 1 | 23 | 9 | 4 | nt
CCOC(=O)/C(=C\c1cccnc1)C(=O)c1cc(C(C)=O)c(Nc2ccccc2)s1 | 17* | 0 | 90* | -2 | 80* | -18 | i
N#Cc1ccc(NC(=O)c2nc(-c3ccccc3)n(-c3ccccc3)n2)cc1 | 6.7* | 0 | -1 | 2 | nt | -1 | i
COc1cc(OC)nc(-n2ncc(Br)c(Br)c2=O)n1 | 30* | nt | 13 | -1 | nt | -15 | +
Cc1ccc2nc(-c3ccc(-c4ccccn4)s3)cn2c1 | nt | 1 | 3 | -2 | -1 | 1 | nt
COc1cc(CCN(C(=O)c2cc3ccccc3[nH]2)C(c2ccccn2)c2nc3ccccc3[nH]2)cc(OC)c1 (stereo unspecified) | nt | nt | 0 | nt | nt | nt | nt
Cc1ccc(Nc2cc(C)nn2-c2nc(C)cc(=O)[nH]2)cc1 | 90* | 216* | -6 | 5 | -47 | -15 | i
CCOC(=O)c1[nH]cnc1N=Nc1c(O)ccc2ccccc12 | 0 | 38* | 6 | -8 | nt | 1 | nt
COCC(=O)Nc1cccc(Br)c1 | 6.3* | 0 | -4 | 0 | -6 | -2 | i
O=[N+]([O-])c1ccccc1C1Nc2cccc3cccc(c23)N1 | 30* | 0 | 13 | -2 | -3 | 2 | i
COc1cc(CN2CCC(C(=O)NC(c3ccc(F)cc3)c3ccc4ccccc4n3)CC2)cc(OC)c1 (stereo unspecified) | nt | nt | 7 | nt | 48 | -3 | nt
Cc1ccc(C2(O)CN(c3ccccc3C)C3=[N+]2CCS3)cc1 (stereo unspecified) | 0 | 12* | -3 | -4 | nt | 1 | nt
CN(Cc1ccco1)C(=O)Cn1nc(-c2ccc(Cl)cc2)ccc1=O | 9.3* | 0 | 11 | 21 | -4 | 0 | i
CCCC(=O)Nc1ccc2oc(-c3cccnc3)nc2c1 | 0 | 3 | 1 | -2 | 13 | 4 | nt
CCCN1C(=O)/C(=C2\SC(N3CCCCC3)=NC2=O)c2ccccc21 | 1 | 6 | 0 | 0 | 51* | 7 | nt
Cc1c(C(=O)NCc2ccccn2)sc2nc(-c3ccc(F)cc3)cn12 | 0 | 0 | 6 | -4 | nt | 2 | nt
SMILES | Hsp70 activator | HIF act | ABHD5-PLIN5 inh | Rad51 HR inh | H9c2 TAG inh | FXN GAA850 act | Hsp70 act dose
C(=N\Nc1ncnc2sc3c(c12)CCC3)/c1cccs1 | 0 | 3 | 1 | -9 | nt | 13* | nt
O=C(c1cc2ccccc2o1)N(Cc1ccco1)Cc1cccs1 | nt | -1 | -1 | nt | -19 | 2 | nt
c1ccc2cc(CNCc3cccc4ccccc34)ccc2c1 | nt | 0 | -2 | -12 | 3 | 0 | nt
Cc1ccc(N2C(=O)N(CC(=O)Nc3cc(F)ccc3C)C(=O)C2C)cc1 (stereo unspecified) | nt | 0 | 4 | nt | -8 | 3 | nt
CCC(=O)Nc1ccc(NC(=S)NC(=O)c2cc3ccccc3o2)cc1 | 0 | 3 | -1 | nt | nt | 4 | nt
Cc1ccc2c(c1)C(=C(C#N)C#N)C(=O)N2CCN1CCCCC1 | nt | 0 | 3 | -1 | 22 | -2 | nt
O=C1NC(=O)C2(COC3(CCCC3)OC2)S1 | 28* | -1 | -3 | -5 | 16 | 0 | i
CC(C)C(=O)N1CCN(c2ccc(NC(=O)c3ccc([N+](=O)[O-])o3)cc2Cl)CC1 | 74* | nt | -4 | 4 | 111 | 6 | i
Cc1cc(Cl)n2c(nc3ccccc32)c1C#N | 9.7* | 2 | 5 | 2 | 11 | 1 | i
Cc1ccsc1/C=N/N1CCN(c2ccccc2)CC1 | 0 | 1 | 2 | 2 | nt | 7.8* | nt
O=C(O)c1ccccc1C(=O)Nc1ccccc1 | 0 | 1 | -8 | -1 | -7 | 0 | nt
CCC(C)(C)c1nnc(NC(=O)C2CCN(C(=O)c3ccco3)CC2)s1 | nt | 27* | -5 | nt | nt | 3 | nt
Fc1cccc(-c2nnn3c2nc(Cl)c2ccccc23)c1 | 1 | 2 | -1 | -7 | 32 | 4 | nt
CCc1ccc(S(=O)(=O)/N=C2\C=CC(=O)c3ccccc32)cc1 | 0 | 0 | nt | -11 | nt | nt | nt
Cc1ccc(N=c2ssnc2Cl)cc1 | 0 | -1 | 9 | -2 | -22 | 3 | nt
O=C(NNC(=O)C(O)(c1ccccc1)c1ccccc1)C1CC1 | 0 | 31* | 2 | nt | -2 | 1 | nt
COc1ccc(N2C(=O)CS(=O)C(c3ccccc3)C2=O)cc1 (stereo unspecified) | 0 | 0 | 3 | -8 | -9 | 5 | nt
Cn1c(CCN2CCOCC2)nc2cc(NC(=O)COc3ccc(Cl)cc3)ccc21 | 8.7* | 3 | 1 | 1 | 5 | -1 | i
O=C(OCn1ncc(Cl)c(Cl)c1=O)c1ccccc1Cl | 7.4* | -3 | 7 | -6 | nt | -13 | +
Cc1ccc(OCCNC(=O)CCc2nc3sc4c(c3c(=O)[nH]2)CCCC4)cc1 | nt | 45* | -1 | nt | -3 | 1 | nt
CC(=O)N(CCC(Cc1ccccc1)c1ccco1)Cc1ccco1 (stereo unspecified) | nt | nt | 16 | -12 | -13 | 1 | nt
CC(=O)Oc1ccc(N(C(C)=O)S(=O)(=O)c2ccccc2)c2ccccc12 | nt | nt | 5 | nt | -9 | 0 | nt
O=C(Nc1ccc(N2CCN(C(=O)c3ccccc3)CC2)cc1)c1ccc([N+](=O)[O-])o1 | 32* | -3 | 5 | -23 | 95 | 6 | i
Nc1cccc(C(=O)OCC(=O)Nc2cccc3c2C(=O)c2ccccc2C3=O)c1 | 0 | 0 | 1 | -30 | 23 | 1 | nt
COc1ccccc1CCC(=O)Nc1ccc2c(c1)c(=O)n(C)n2Cc1ccc(F)cc1 | nt | nt | 2 | nt | 34 | -4 | nt
CCCCC(C)Sc1nc2c([nH]1)c(=S)n(C)c(=O)n2C (stereo unspecified) | nt | nt | 2 | nt | -8 | 7 | nt
